# In the library only some 8.2% were active in any assay of this set; here they are far more common.
# HePTP inhibitor – inhibitors of human HePTP phosphatase, primary screen, biochemical, absorbance, leukemia target | recombinant HePTP phosphatase activity, OD absorbance | inhibition, % at 20 µM | hit rate 0.64% among 110,000 | AID 521, 2006; in the data active means inhibition above about 50%;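 further: plate controls were vehicle for no effect and reference inhibitor for full effect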
# D1 mod – D1 CRE-luciferase signal change, two-sided – cell-based, HEK293 D1, dopamine EC30, D1 allosteric modulator project, primary screen; dopamine EC30 potentiation; actives deviate in either direction; B-score at 10 µM; hit rate 5.9% among 58,000; AID 641, 2007;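 active means luminescence count or its row- and column-corrected plate score outside the 99.7% band of the plate's sample wells, on either side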
# Target sequence (P21728 whole entry, looked up): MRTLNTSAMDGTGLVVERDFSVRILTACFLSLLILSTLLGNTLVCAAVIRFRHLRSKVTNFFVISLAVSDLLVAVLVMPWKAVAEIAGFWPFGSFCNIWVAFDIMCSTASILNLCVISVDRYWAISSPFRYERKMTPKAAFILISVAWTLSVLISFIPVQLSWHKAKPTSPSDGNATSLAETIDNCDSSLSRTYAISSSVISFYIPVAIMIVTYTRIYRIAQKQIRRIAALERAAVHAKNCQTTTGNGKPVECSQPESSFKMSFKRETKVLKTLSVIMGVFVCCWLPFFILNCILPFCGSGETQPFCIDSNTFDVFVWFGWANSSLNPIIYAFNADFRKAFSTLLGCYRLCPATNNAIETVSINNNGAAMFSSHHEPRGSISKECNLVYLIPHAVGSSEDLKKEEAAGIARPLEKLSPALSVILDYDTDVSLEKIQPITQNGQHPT
# M1 ag – M1 muscarinic receptor agonists, primary screen, CHO-M1 cells, Fluo-4 calcium, agonist mode | Muscarinic acetylcholine receptor M1 | Fluo-4 calcium fluorescence; stronger effect = higher value | B-score at 10 µM | hit rate 3% among 64,000 | AID 626, 2007;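 active means fluorescence rise, raw or as B-score row- and column-corrected plate score, outside the 99.7% band of its plate's samples, either direction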
# M1 antagonist – antagonists of rat M1 muscarinic receptor; CHO-M1 cells, Fluo-4 calcium, ACh EC80 antagonist mode; stronger effect = lower value; B-score at 10 µM; hit rate 3.4% among 64,000; AID 628, 2007;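 active means calcium fluorescence response, raw or row-and-column corrected B-score, differing from the plate sample mean either way at a set confidence level, mostly lower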
# RORa activator – activators of orphan receptor RORA, primary screen, cell-based, luminescence; CHO-K1 Gal4-RORA LBD luciferase reporter; percent increase over mock-subtracted basal signal; activation, % at 10 µM; Nuclear receptor ROR-alpha (Homo sapiens), P35398; hit rate 1.5% among 65,000;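 active means activation above the mean of all tested compounds plus 3 SD, cut at about 49% in these data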;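 further: 0% = DMSO-treated RORA cells and 100% = added signal equal to DMSO minus mock-transfected cells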
# SF1 activator – activators of human SF-1, primary screen, cell-based, CHO-K1, Gal4-SF-1 LBD, luciferase luminescence; Steroidogenic factor 1 (Homo sapiens), Q13285; CHO-K1 Gal4-SF-1 LBD luciferase reporter; % increase over DMSO SF-1-specific signal; activation, % at 10 µM; hit rate 1.9% among 65,000;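 active means activation above the mean activation of all tested compounds plus 3 SD, cut at about 50% in these data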
#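 Test system: transient Gal4-SF-1 LBD reporter, CHO-K1; Amount: 4,000 CHO-K1 cells per well; Doses: 10 µM only; Timing: compound exposure 20 h at 37 °C; Signal: luciferase light emission; Read-out basis: percent activation relative to DMSO median and mock-transfected background; Control set: DMSO negative control and −SF1 background wells; Replicates: one test per compound.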
# An asterisk follows results filed as active; . = no result given; ! = not active in a repeat.
SMILES,HePTP inhibitor,D1 mod,M1 ag,M1 antagonist,RORa activator,SF1 activator
CCOC(=O)CCc1c(C)nc2cc(-c3ccc(Cl)cc3)[nH]n2c1=O,6,-1.2,-0.025,0.17,18,-7
FC(F)(F)c1ccc2nnc(-c3cc(Br)ccc3OCc3ccccc3)n2c1,55*,.,.,.,.,.
c1ccc(-c2cnc(CSc3nnc4ccccn34)o2)cc1,3,.,0.064,-0.44,17,71*
COc1cc(NC(=O)c2ccc3c(c2)C(=O)N(c2ccccc2OC)C3=O)c(C(=O)O)cc1OC,0,.,.,.,.,.
CCC(C)(C)n1nnnc1CN(Cc1cccs1)Cc1cc2cc(OC)ccc2[nH]c1=O,8,1.5,3.7*,-1,14,10
Cc1cccc(OCc2nc(-c3nonc3N)no2)c1C,12,-5.1,.,.,81*,33
c1ccc(-c2nc3nc4ccccc4nc3n2Cc2ccco2)cc1,6,-0.5,1.1,-0.14,62*,48
COC(=O)CCC(=O)Nc1ccccc1C(N)=O,10,-0.25,0.5,0.13,-22,-13
Cc1ccc(-c2nc3ccccc3[nH]2)s1,0,-2.1,-0.57,0.22,50*,39
COc1ccc2c(c1OC)C(=O)N(c1nccs1)C2,6,3.7,-1.2,-1.8,19,75*
Cc1cc(C)cc(NC(=O)CN(CCc2ccccc2)S(=O)(=O)c2ccccc2)c1,1,.,.,.,.,.
c1cnc(Nc2nc(-c3cccs3)cs2)nc1,102*,.,.,.,.,.
COc1ccc(C(=O)N(Cc2ccco2)Cc2cc3cc(C)ccc3[nH]c2=O)cc1OC,5,1.5,2.5,0.11,34,-3
CCCCN1C(=O)/C(=C2\SC(N3CCCCC3)=NC2=O)c2ccccc21,8,0.2,0.23,0.97,60*,36
COc1ccc(-c2nnc(SCC(=O)N3CCOCC3)o2)cc1,-4,-0.42,0.09,0.35,73*,38
Cc1ccc(S(=O)(=O)N(CC(O)CN(C)C)c2ccccc2)cc1 (stereo not given),7,.,0.019,0.31,21,-2
COc1ccc(Cc2nnc3n2N=C(c2cc4ccccc4o2)CS3)cc1OC,8,3*,2.7,0.16,-14,-7
CCOC(=O)CC1(CC(=O)OCC)NC(=O)c2c(C)sc(C(=O)OCC)c2N1,-6,0.26,-0.74,0.03,17,12
Oc1ccc(-c2nnc(SCC3CCCCC3)o2)cc1,-7,0.18,0.0085,-0.065,59*,64*
CCOCCCn1c(SCC(=O)NC(C)(C)C)nc2ccccc2c1=O,6,0.49,-0.36,0.032,-9,9
COc1ccc(C(=O)Nc2ccc3oc(-c4cccc(F)c4)nc3c2)cc1OC,-6,.,0.057,-0.088,2,12
O=C(c1ccc(Br)o1)N1CCN(C/C=C/c2ccccc2)CC1,8,-3.7*,-0.27,-0.22,-17,-4
CC(C)Oc1ccc(-c2nn(-c3ccccc3)cc2/C=c2\sc3ncnn3c2=O)cc1,-5,-0.2,33*,-0.8,1,-22
O=C(Nc1ccccc1)N1CC=C(c2ccccc2)CC1,0,-0.044,0.35,0.15,49*,87*
CCOC(=O)c1sc(C)c2c(=O)n(CC(=O)c3ccc(Br)cc3)nnc12,4,.,.,.,.,.
CCOc1ccc2nc(NC(=O)c3ccoc3C)sc2c1,-6,-5.6*,0.37,-0.054,-26,-29
COc1ccc(NC(=O)C=C(C)C)cc1Cl,9,-3.8*,-0.44,0.26,39,48
Cc1ccc2nsnc2c1S(=O)(=O)N1CCN(CCc2ccccc2)CC1,12,-4.7*,-0.3,0,2,11
Cn1c(Cn2c(=O)sc3ccccc32)nnc1SCC(=O)NCc1ccccc1,2,-0.19,1,-0.039,-10,-16
CC(C)OC(=O)COc1ccc2c3c(c(=O)oc2c1)CCCC3,6,.,.,.,.,.

# Bioassay records: PubChem BioAssay, several laboratories
